Assay [1] relates to Mus musculus. In words: At 5 mg/kg dose CDF1 mice were injected ip on (1,5) days after tumor transplantation to evaluate mean survival time. In kind it is functional. As to conditions: route intraperitoneal. The method in brief: (§1)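 CDF1 mice were inoculated ip with 10^6 murine leukemia cells on day 0. Drug was given ip starting 24 h later, on the day schedule listed in each line. Mice were checked daily for toxicity and survival, and day of death was recorded over a 60-day study. The result is reported as mean survival time of treated mice divided by that of controls, ×100.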

For a further assay, the system named is L1210. The assay can be described thus: The compound was tested for its antitumor activity against L1210 cells. As to conditions: Mus musculus, read-out: ID50 (the source's name). In kind it is functional.
The species named for assay [2] is Homo sapiens. In words: Inhibition of cellular growth was evaluated in vitro against human colon carcinoma LOVO. It is filed as functional, organism-based. The method in brief: (§2)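 LOVO and LOVO/DOXO cells were grown at 37 °C under 5% CO2 in Ham's F12 with 20% fetal calf serum. They were plated at 2.5 × 10³ cells/dish and exposed continuously to drug for 144 h. Growth inhibition was read by MTT assay, and the ID50 (drug concentration giving 50% inhibition of growth versus control) was derived.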

Assay [3] is filed under the species Homo sapiens. In words: Inhibition of cellular growth was evaluated in vitro against human colon carcinoma subline resistant to DOXO (LOVO/DOXO). In kind it is functional, organism-based. The method in brief: as §2
In assay [4] the test system is Mus musculus. In words: At 12.5 mg/kg dose CDF1 mice were injected ip on (1,5,9) days after tumor transplantation to evaluate mean survival time. It is filed as functional. As to conditions: route intraperitoneal. The method in brief: as §1
Assay [5] concerns Mus musculus. In words: At 25 mg/kg dose CDF1 mice were injected ip on (1,5,9) days after tumor transplantation to evaluate mean survival time. In kind it is functional. To be noted: route intraperitoneal. The method in brief: as §1
Assay [6] has as its system Mus musculus. In words: At 6.25 mg/kg dose CDF1 mice were injected ip on (1,5,9) days after tumor transplantation to evaluate mean survival time. In kind it is functional. To be noted: route intraperitoneal. The method in brief:
as §1

Assay [7] concerns Mus musculus. In words: At 50 mg/kg dose CDF1 mice were injected ip on (1,5,9) days after tumor transplantation to evaluate mean survival time. In kind it is functional. To be noted: route intraperitoneal. The method in brief:
as §1

For assay [8], the system named is Mus musculus. The assay can be described thus: At 50 mg/kg dose CDF1 mice were injected ip on 1 day after tumor transplantation to evaluate mean survival time. It is filed as functional. As to conditions: route intraperitoneal. The method in brief: as §1
Assay [9] concerns Mus musculus. The assay can be described thus: At 25 mg/kg dose CDF1 mice were injected ip on (1) days after tumor transplantation to evaluate mean survival time. It is filed as functional. To be noted: route intraperitoneal. The method in brief: as §1
Assay [10] concerns Mus musculus. The assay can be described thus: At 12.5 mg/kg dose CDF1 mice were injected ip on (1) days after tumor transplantation to evaluate mean survival time. In kind it is functional. To be noted: route intraperitoneal. The method in brief: as §1
For assay [11], the species on record is Homo sapiens. The assay can be described thus: Inhibition of cellular growth was evaluated in vitro against human colon carcinoma LOVO. In kind it is functional. The method in brief:
as §2

Assay [12] concerns Mus musculus. The assay can be described thus: At 50 mg/kg dose CDF1 mice were injected ip on (1,5) days after tumor transplantation to evaluate mean survival time. In kind it is functional. As to conditions: route intraperitoneal. The method in brief:
as §1

Assay [13] relates to Mus musculus. The assay can be described thus: At 25 mg/kg dose CDF1 mice were injected ip on (1,5) days after tumor transplantation to evaluate mean survival time. It is filed as functional. To be noted: route intraperitoneal. The method in brief:
as §1

The values that follow come from ChEMBL document CHEMBL1125604, “Synthesis and antitumor evaluations of symmetrically and unsymmetrically substituted 1,4-bis[(aminoalkyl)amino]anthracene-9,10-diones and 1,4-bis[(aminoalkyl)amino]-5,8-dihydroxyanthracene-9,10-diones” (J Med Chem, 1991).

In brackets after ≈: the same amount, converted by molar mass. Some results are limits rather than exact numbers.

Molecule `NCCCCNc1ccc(NCCNCCO)c2c1C(=O)c1c(O)ccc(O)c1C2=O` registered a T/C in the assay with Mus musculus [1] of 138%. Moreover, the IC50 in the assay on L1210 came out at 0.0007 µg/mL (≈ 0.00163 µM).
For the molecule `COc1cccc2c1C(=O)c1c(O)c3c(c(O)c1C2=O)C[C@@](O)(C(=O)CO)C[C@@H]3O[C@H]1C[C@H](N)[C@H](O)[C@H](C)O1` [DOXORUBICIN], the results for the IC50 in the assay listed under Homo sapiens [2] and in the assay filed under Homo sapiens [3] were 0.0247 µg/mL (≈ 0.0454 µM) and 3.84 µg/mL (≈ 7.07 µM), respectively.
For `O=C1c2ccccc2C(=O)c2c(NC3CC3)ccc(NC3CC3)c21`, the T/C in the assay on Mus musculus [4] is 112%; with Mus musculus [5], 107%; in the assay on Mus musculus [6] it was 100%. In addition, in the assay on L1210, the IC50 was over 10 µg/mL.
As to `CN(C)CCNc1ccc(NCCN)c2c1C(=O)c1ccccc1C2=O`, the T/C is reported as 129% in the assay on Mus musculus [4], 180% in the assay on Mus musculus [7] and 150% with Mus musculus [5]. For the same molecule, the IC50 with L1210 amounted to 0.03 µg/mL (≈ 0.0851 µM).
Take `CN(C)CCN(C)c1ccc(N(C)CCN(C)C)c2c1C(=O)c1ccccc1C2=O`: the T/C was determined as 95% in the assay with Mus musculus [8], 100% in the assay with Mus musculus [9] and 103% in the assay with Mus musculus [10]. The IC50 with L1210 was found to be 4.6 µg/mL (≈ 11.3 µM).
As for `CN(C)CCNc1ccc(NCCNCCO)c2c1C(=O)c1c(O)ccc(O)c1C2=O`, the IC50 in the assay listed under Homo sapiens [11] stood at 0.001 µg/mL (≈ 0.00233 µM); in the assay filed under Homo sapiens [3], 0.024 µg/mL (≈ 0.056 µM); in the assay with L1210 it was 0.00017 µg/mL (≈ 0.000397 µM). Also, the T/C was found to be 187% with Mus musculus [4], 244% in the assay on Mus musculus [5] and 188% in the assay on Mus musculus [6].
As for `CN(C)CCNc1ccc(NCCCCN)c2c1C(=O)c1ccccc1C2=O`, the T/C in the assay with Mus musculus [4] was determined as 113%; in the assay with Mus musculus [12] it was 64%; in the assay on Mus musculus [13], 111%. Moreover, the IC50 with L1210 was 0.0045 µg/mL (≈ 0.0118 µM).
In the case of `CN(C)CCNc1ccc(N(C)CCN(C)C)c2c1C(=O)c1ccccc1C2=O`, the results for the T/C with Mus musculus [7] and in the assay with Mus musculus [13] were 127% and 108%, respectively. In addition, the IC50 in the assay with L1210 came out at 0.5 µg/mL (≈ 1.27 µM).
With `CN(C)CCNc1ccc(NCCNCCO)c2c1C(=O)c1ccccc1C2=O`, the T/C was 145% in the assay with Mus musculus [7] and 148% in the assay on Mus musculus [5]. In addition, the IC50 with L1210 was found to be 0.0038 µg/mL (≈ 0.00958 µM).
As for `O=C1c2ccccc2C(=O)c2c(NCCNCCO)ccc(NCCNCCO)c21` [AMETANTRONE], the T/C is 177% in the assay with Mus musculus [4], 146% in the assay on Mus musculus [7] and 252% in the assay on Mus musculus [5]. For the same molecule, the IC50 stood at 0.283 µg/mL (≈ 0.685 µM) in the assay listed under Homo sapiens [2], 44.8 µg/mL (≈ 109 µM) in the assay filed under Homo sapiens [3] and 0.01 µg/mL (≈ 0.0242 µM) in the assay on L1210.
`O=C1c2c(O)ccc(O)c2C(=O)c2c(NCCNCCO)ccc(NCCNCCO)c21` [MITOXANTRONE]: the IC50 in the assay listed under Homo sapiens [2] worked out at 0.0055 µg/mL (≈ 0.0124 µM); in the assay filed under Homo sapiens [3] it was 0.274 µg/mL (≈ 0.616 µM).
